In ChEMBL document CHEMBL1781970, “Synthesis and antiproliferative evaluation of 23-hydroxybetulinic acid derivatives” (Eur J Med Chem, 2011):

What was measured:
Assay type in all cases: functional, cell-based
A-375 = assay: Antiproliferative activity against human A375 cells after 72 hrs by MTT assay; details: A-375, 72 h
Method in brief: (§1)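 Cells grown in RPMI 1640 with 10% FBS and 1% penicillin-streptomycin at 37 °C, 5% CO2, then seeded overnight in 96-well plates. Test compounds were dissolved in DMSO (doxorubicin control in PBS) and given at various concentrations for 72 h at 37 °C. MTT (5 mg/mL in PBS) was added for 4 h and OD read at 570 nm. IC50 was taken from dose-response curves; mean ± SD, ≥3 independent experiments.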

MCF7 = assay: Antiproliferative activity against human MCF7 cells after 72 hrs by MTT assay; details: MCF7, 72 h; method in brief: as §1
B16 = assay: Antiproliferative activity against mouse B16 cells after 72 hrs by MTT assay; details: B16, 72 h; method in brief: as §1
HeLa = assay: Antiproliferative activity against human HeLa cells after 72 hrs by MTT assay; method in brief: as §1
HepG2 = assay: Antiproliferative activity against human HepG2 cells after 72 hrs by MTT assay; details: HepG2, 72 h; method in brief: as §1

| Structure (SMILES) | IC50 (A-375) | IC50 (MCF7) | IC50 (B16) | IC50 (HeLa) | IC50 (HepG2) |
| --- | --- | --- | --- | --- | --- |
| C=C(C)[C@@H]1CC[C@]2(C(=O)OC/C=C/CO)CC[C@]3(C)[C@H](CC[C@@H]4[C@@]5(C)CC[C@H](OC(C)=O)[C@@](C)(COC(C)=O)[C@@H]5CC[C@]43C)[C@@H]12 | 5.72 µM | 15.9 µM | > 100 µM | 16.4 µM | 7.43 µM |
| C=C(C)[C@@H]1CC[C@]2(C(=O)N3CCC(N4CCCCC4)CC3)CC[C@]3(C)[C@H](CC[C@@H]4[C@@]5(C)CC[C@H](OC(C)=O)[C@@](C)(COC(C)=O)[C@@H]5CC[C@]43C)[C@@H]12 | 8.42 µM | 6.86 µM | 9.57 µM | 10.8 µM | 11.1 µM |
| C=C(C)[C@@H]1CC[C@]2(C(=O)NCCCCn3nnc(-c4ccccn4)n3)CC[C@]3(C)[C@H](CC[C@@H]4[C@@]5(C)CC[C@H](OC(C)=O)[C@@](C)(COC(C)=O)[C@@H]5CC[C@]43C)[C@@H]12 | 1.81 µM | 16.1 µM | 4.75 µM | 17.9 µM | 3.91 µM |
| C=C(C)[C@@H]1CC[C@]2(C(=O)N3CCOCC3)CC[C@]3(C)[C@H](CC[C@@H]4[C@@]5(C)CC[C@H](OC(C)=O)[C@@](C)(COC(C)=O)[C@@H]5CC[C@]43C)[C@@H]12 | 4.33 µM | 26.4 µM | 18.5 µM | 7.47 µM | 9.74 µM |
| C=C(C)[C@@H]1CC[C@]2(C(=O)N3CCC[C@H]3C(=O)OC)CC[C@]3(C)[C@H](CC[C@@H]4[C@@]5(C)CC[C@H](OC(C)=O)[C@@](C)(COC(C)=O)[C@@H]5CC[C@]43C)[C@@H]12 | 5.83 µM | 27.2 µM | 93.7 µM | 9.78 µM | 9.78 µM |
| C=C(C)[C@@H]1CC[C@]2(C(=O)N3CCC(N4CCCCC4)CC3)CC[C@]3(C)[C@H](CC[C@@H]4[C@@]5(C)CC[C@H](O)[C@@](C)(CO)[C@@H]5CC[C@]43C)[C@@H]12 | 9.67 µM | 6.78 µM | 5.71 µM | 8.42 µM | 12.6 µM |
| C=C(C)[C@@H]1CC[C@]2(C(=O)NCCN)CC[C@]3(C)[C@H](CC[C@@H]4[C@@]5(C)CC[C@H](O)[C@@](C)(CO)[C@@H]5CC[C@]43C)[C@@H]12 | 4.83 µM | 2.93 µM | 8.38 µM | 8.92 µM | 9.57 µM |
| C=C(C)[C@@H]1CC[C@]2(C(=O)N3CCNCC3)CC[C@]3(C)[C@H](CC[C@@H]4[C@@]5(C)CC[C@H](O)[C@@](C)(CO)[C@@H]5CC[C@]43C)[C@@H]12 | 2.3 µM | 2.27 µM | 4.39 µM | 7.12 µM | 8.85 µM |
| C=C(CO)[C@@H]1CC[C@]2(C(=O)OC(C)C)CC[C@]3(C)[C@H](CC[C@@H]4[C@@]5(C)CC[C@H](OC(C)=O)[C@@](C)(COC(C)=O)[C@@H]5CC[C@]43C)[C@@H]12 | 21.5 µM | 17.2 µM | 23.7 µM | 19.5 µM | 10.7 µM |
| C=C(CO)[C@@H]1CC[C@]2(C(=O)OC(C)(C)C)CC[C@]3(C)[C@H](CC[C@@H]4[C@@]5(C)CC[C@H](OC(C)=O)[C@@](C)(COC(C)=O)[C@@H]5CC[C@]43C)[C@@H]12 | 34.7 µM | 14.1 µM | 49.5 µM | 23.3 µM | 15.8 µM |
| C=C(CO)[C@@H]1CC[C@]2(C(=O)N3CCC[C@H]3C(=O)OC)CC[C@]3(C)[C@H](CC[C@@H]4[C@@]5(C)CC[C@H](OC(C)=O)[C@@](C)(COC(C)=O)[C@@H]5CC[C@]43C)[C@@H]12 | 11.8 µM | 32 µM | 69 µM | 13.1 µM | 10 µM |
| C=C(CO)[C@@H]1CC[C@]2(C(=O)OC(C)C)CC[C@]3(C)[C@H](CC[C@@H]4[C@@]5(C)CC[C@H](O)[C@@](C)(CO)[C@@H]5CC[C@]43C)[C@@H]12 | 21.2 µM | 16.6 µM | 38.6 µM | 22.3 µM | 21 µM |
| C=C(CO)[C@@H]1CC[C@]2(C(=O)OC(C)(C)C)CC[C@]3(C)[C@H](CC[C@@H]4[C@@]5(C)CC[C@H](O)[C@@](C)(CO)[C@@H]5CC[C@]43C)[C@@H]12 | 42.7 µM | 16.4 µM | 84.1 µM | 30.7 µM | 22.7 µM |
| C=C(CO)[C@@H]1CC[C@]2(C(=O)OCCC(C)C)CC[C@]3(C)[C@H](CC[C@@H]4[C@@]5(C)CC[C@H](O)[C@@](C)(CO)[C@@H]5CC[C@]43C)[C@@H]12 | 17.9 µM | 12.5 µM | 51.2 µM | 20.9 µM | 34.6 µM |
| C=C(C)[C@@H]1CC[C@]2(C(=O)NCC(=O)N[C@@H](C)C(=O)O)CC[C@]3(C)[C@H](CC[C@@H]4[C@@]5(C)CC[C@H](O)[C@@](C)(CO)[C@@H]5CC[C@]43C)[C@@H]12 | 18.4 µM | 17.2 µM | 22.2 µM | 22.1 µM | 32.4 µM |
| COc1cccc2c1C(=O)c1c(O)c3c(c(O)c1C2=O)C[C@@](O)(C(=O)CO)C[C@@H]3O[C@H]1C[C@H](N)[C@H](O)[C@H](C)O1 [DOXORUBICIN] | 0.13 µM | 0.19 µM | 0.14 µM | 0.13 µM |  |

Continued by falling IC50 (A-375), values first:

| IC50 (A-375) | IC50 (MCF7) | IC50 (B16) | IC50 (HeLa) | IC50 (HepG2) | Structure (SMILES) |
| --- | --- | --- | --- | --- | --- |
| 53.7 µM | 22.2 µM | 64.3 µM | 11 µM | 11.3 µM | C=C(CO)[C@@H]1CC[C@]2(C(=O)N3CCCCC3)CC[C@]3(C)[C@H](CC[C@@H]4[C@@]5(C)CC[C@H](OC(C)=O)[C@@](C)(COC(C)=O)[C@@H]5CC[C@]43C)[C@@H]12 |
| 31.8 µM | 17.3 µM | 39.3 µM | 18.3 µM | 20.7 µM | C=C(CO)[C@@H]1CC[C@]2(C(=O)N3CCOCC3)CC[C@]3(C)[C@H](CC[C@@H]4[C@@]5(C)CC[C@H](OC(C)=O)[C@@](C)(COC(C)=O)[C@@H]5CC[C@]43C)[C@@H]12 |
| 25.1 µM | 19.8 µM | 42.7 µM | 34.3 µM | 42 µM | C=C(C)[C@@H]1CC[C@]2(C(=O)N3CCOCC3)CC[C@]3(C)[C@H](CC[C@@H]4[C@@]5(C)CC[C@H](O)[C@@](C)(CO)[C@@H]5CC[C@]43C)[C@@H]12 |
| 20.4 µM | 17.6 µM | 8.69 µM | 20.6 µM | 10.3 µM | C=C(C)[C@@H]1CC[C@]2(C(=O)N3CCC(N4CCCCC4)CC3)CC[C@]3(C)[C@H](CC[C@@H]4[C@@]5(C)CC[C@@H]6OC(=O)OC[C@@]6(C)[C@@H]5CC[C@]43C)[C@@H]12 |
| 19 µM | 47.1 µM | > 100 µM | 9.84 µM | 8.41 µM | C=CCN(CC=C)C(=O)[C@]12CC[C@@H](C(=C)C)[C@@H]1[C@H]1CC[C@@H]3[C@@]4(C)CC[C@H](OC(C)=O)[C@@](C)(COC(C)=O)[C@@H]4CC[C@@]3(C)[C@]1(C)CC2 |
| 18.8 µM | 4.89 µM | 13.1 µM | 18.8 µM | 17.7 µM | C=C(C)[C@@H]1CC[C@]2(C(=O)N3CCNCC3)CC[C@]3(C)[C@H](CC[C@@H]4[C@@]5(C)CC[C@H](OC(C)=O)[C@@](C)(COC(C)=O)[C@@H]5CC[C@]43C)[C@@H]12 |
| 12.5 µM | 33.6 µM | 41.8 µM | 17.8 µM | 18.7 µM | C=C(CO)[C@@H]1CC[C@]2(C(=O)OCC3CCCO3)CC[C@]3(C)[C@H](CC[C@@H]4[C@@]5(C)CC[C@H](OC(C)=O)[C@@](C)(COC(C)=O)[C@@H]5CC[C@]43C)[C@@H]12 (some centres undefined) |
| 9.99 µM | 3.93 µM | 4.61 µM | 7.39 µM | 7.99 µM | C=C(C)[C@@H]1CC[C@]2(C(=O)NCCN)CC[C@]3(C)[C@H](CC[C@@H]4[C@@]5(C)CC[C@H](OC(C)=O)[C@@](C)(COC(C)=O)[C@@H]5CC[C@]43C)[C@@H]12 |
| 9.23 µM | 9.95 µM | 7.25 µM | 12.5 µM | 18.5 µM | C=C(C)[C@@H]1CC[C@]2(C(=O)O)CC[C@]3(C)[C@H](CC[C@@H]4[C@@]5(C)CC[C@H](O)[C@@](C)(COC(=O)N6CCC(N7CCCCC7)CC6)[C@@H]5CC[C@]43C)[C@@H]12 |
| 8.71 µM | 97.6 µM | 24.2 µM | 9.18 µM | 12.3 µM | C=C(C)[C@@H]1CC[C@]2(C(=O)OCCN3CCOCC3)CC[C@]3(C)[C@H](CC[C@@H]4[C@@]5(C)CC[C@H](OC(C)=O)[C@@](C)(COC(C)=O)[C@@H]5CC[C@]43C)[C@@H]12 |
| 7.8 µM | 15.1 µM | 35.9 µM | 20.8 µM | 10.7 µM | C=C(CO)[C@@H]1CC[C@]2(C(=O)OCCC(C)C)CC[C@]3(C)[C@H](CC[C@@H]4[C@@]5(C)CC[C@H](OC(C)=O)[C@@](C)(COC(C)=O)[C@@H]5CC[C@]43C)[C@@H]12 |
| 5.01 µM | 8.95 µM | 11.3 µM | 8.27 µM | 12.1 µM | C=C(C)[C@@H]1CC[C@]2(C(=O)NCC(=O)N[C@@H](C)C(=O)OC)CC[C@]3(C)[C@H](CC[C@@H]4[C@@]5(C)CC[C@H](O)[C@@](C)(CO)[C@@H]5CC[C@]43C)[C@@H]12 |
| 3.34 µM | 7.58 µM | 8.23 µM | 4.84 µM | 9.33 µM | C=C(C)[C@@H]1CC[C@]2(C(=O)NCC(=O)N3CCC[C@H]3C(=O)OC)CC[C@]3(C)[C@H](CC[C@@H]4[C@@]5(C)CC[C@H](O)[C@@](C)(CO)[C@@H]5CC[C@]43C)[C@@H]12 |
